Activity calls are given as the source filed them. The rule behind the calls is not given here.
Assays:
[1] = Photo stability of compound in saline at 10 uM irradiated with UV for 3 hrs by HPLC analysis; type: physicochemical; details: buffer
Summary of the method: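 Compounds in DMSO diluted into buffered aqueous solution pH 7.4 to a final 10 µM. Irradiated in 1 cm quartz cells by a 150 W UV lamp at 20 cm for 3 h; dark controls held at 37 °C. Aliquots analysed by UHPLC on C18 with TFA water/ACN gradient: 220 nm for loss of parent, 550 nm for phenazine/phenazinium dimers.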

[2] = Toxicity in PTZ induced C57BL/6 mouse acute seizure model assessed as mortality at 1 mg/kg, ip; type: organism-based; details: in vivo
Summary of the method: (§1)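 Male C57Bl/6 mice were pretreated i.p. with drug in saline containing 2% Tween-20 and 2% PEG-400, 30 min before PTZ (100 mg/kg s.c.). Vehicle controls received the vehicle alone. Survival was recorded as animals alive at the end of the 60 min observation period after PTZ and expressed as percent (surviving/total) per group.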

Mus musculus [3] = assay: Anticonvulsant activity in PTZ induced C57BL/6 mouse acute seizure model assessed as seizure score at 0.3 mg/kg, ip pretreated for 30 mins followed by PTZ injection and measured upto 30 mins by Liittjohann's scale analysis; type: functional; details: time 60 min, 1 h
Summary of the method: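 Male C57Bl/6 mice, drug in saline with 2% Tween-20 and 2% PEG-400, given i.p. at 0.01 mL/g 30 min before PTZ (100 mg/kg s.c. in saline). Animals watched in clear boxes for 30 min. Maximal severity was scored on the revised Lüttjohann 9-point scale (0 whisker trembling to 8 wild jumping). Group mean reported.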

[4] = Toxicity in PTZ induced C57BL/6 mouse acute seizure model assessed as in mortality at 0.3 mg/kg, ip; type: organism-based; details: in vivo; summary of the method: as §1
[5] = target: T1, Voltage-gated potassium channel, KQT; KCNQ2(Kv7.2)/KCNQ3(Kv7.3) (Homo sapiens) (UniProt O43526+O43525); assay: Activation of Kv7.2/Kv7.3 channel (unknown origin) expressed in CHO cells at -80 mV measured after 24 hrs by whole cell patch clamp based electrophysiological method; details: filed as activator
[6] = target: T1, Voltage-gated potassium channel, KQT; KCNQ2(Kv7.2)/KCNQ3(Kv7.3) (Homo sapiens); assay: Activation of Kv7.2/Kv7.3 channel (unknown origin) expressed in CHO cells assessed as half activation potential measured after 24 hrs by whole cell patch clamp based electrophysiological method; details: filed as activator
Mus musculus [7] = assay: Anticonvulsant activity in PTZ induced C57BL/6 mouse acute seizure model assessed as seizure score at 3 mg/kg, ip pretreated for 30 mins followed by PTZ injection and measured upto 30 mins by Liittjohann's scale analysis; type: functional; details: time 60 min, 1 h
Summary of the method: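 Male C57Bl/6 mice given drug i.p. in saline with 2% Tween-20 and 2% PEG-400 (0.01 mL/g), 30 min before PTZ 100 mg/kg s.c. Observed in Plexiglass boxes for 30 min. Maximal severity scored on the revised Lüttjohann 9-point scale (0–8), latency to maximal seizure recorded. One-way ANOVA with Tukey.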

[8] = target: T1, Voltage-gated potassium channel, KQT; KCNQ2(Kv7.2)/KCNQ3(Kv7.3) (Homo sapiens); assay: Activation of Kv7.2/Kv7.3 channel (unknown origin) expressed in CHO cells assessed as slope of fluorescent signal at 10 uM by FluxOR fluorescent dye based assay; type: cell-based; details: filed as activator
Summary of the method: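 CHO clone stably expressing Kv7.2/Kv7.3 (PiggyBac, puromycin 4 µg/mL), seeded 1.6 × 10^4 cells/well on poly-D-lysine, assayed 24 h later. FluxOR II thallium flux, wash method, ex 485/em 520 nm. Tl+ stimulus buffer added after 5 s, read every 1 s for 50 s. Initial slope taken from 5–15 s. Vehicle 0.1% DMSO, 10 µM retigabine reference; only runs with Z' > 0.5 kept; ≥3 experiments.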

[9] = target: T1, Voltage-gated potassium channel, KQT; KCNQ2(Kv7.2)/KCNQ3(Kv7.3) (Homo sapiens); assay: Activation of Kv7.2/Kv7.3 channel (unknown origin) expressed in CHO cells assessed as leftward shift change in half activation potential at 1 uM measured after 24 hrs by whole cell patch clamp based electrophysiological method; details: filed as activator

In the case of `CC(C)(C)CC(=O)Nc1ccc(NCc2ccc(C(F)(F)F)cc2)cc1N1CCCC1`, the Stability [1] was “Unstable”.
Work on `CC(C)(C)CC(=O)Nc1ccc(NCc2ccc(C(F)(F)F)cc2)c(F)c1N` yielded an Activity [2] of 100%, an Activity (Mus musculus [3]) of 6 and an Activity [4] of 87%. For the same compound, the Activity [5] was “Active” and the V1/2 [6] was -30.2 mV.
For `CC(C)(C)CC(=O)Nc1ccc(NCc2c(F)cccc2F)cc1N`, the Stability [1] was “Stable”.
With `CCCCCCC(=O)Nc1ccc(NCc2ccc(C(F)(F)F)cc2)cc1N` the Stability [1] was “Stable”.
`O=C1c2ccccc2C(Cc2ccncc2)(Cc2ccncc2)c2ccccc21` showed an Activity (Mus musculus [7]) of 7.3.
For `CCOC(=O)Nc1ccc(NCc2ccc(F)cc2)cc1N`, the Activity [5] was “Active”.
In the case of `Nc1cc(NCc2ccc(C(F)(F)F)cc2)ccc1NC(=O)CCC1CCCCC1`, the Stability [1] was “Stable”.
In the case of `CC(C)(C)CC(=O)Nc1ccc(NCc2ccc(C(F)(F)F)cc2)cc1N1CCCCC1`, the Stability [1] was “Unstable”.
With `CCCCCCC(=O)Nc1ccc(NCc2ccccc2)cc1N` the Stability [1] was “Stable”.
For `CCCCCCC(=O)Nc1ccc(NCc2ccccc2F)cc1N`, the Stability [1] was “Stable”.
For `CCCCCCCC(=O)Nc1ccc(NCc2ccc(C(F)(F)F)cc2)cc1N`, the Stability [1] was “Stable”.
With `CCCCCCC(=O)Nc1ccc(CCc2ccc(C(F)(F)F)cc2)cc1N` the Activity [8] was 0.0087.
With `CC(C)(C)CC(=O)Nc1ccc(NCc2ccc(C(F)(F)F)cc2)cc1N` the Stability [1] was “Stable”.
With `CCOC(=O)Nc1ccc(NCc2ccc(C(F)(F)F)cc2)c(F)c1N` the delta(V1/2) [9] was 40 mV and the Activity [5] was “Active”.

Reference: ChEMBL document CHEMBL5126610, “Beyond Retigabine: Design, Synthesis, and Pharmacological Characterization of a Potent and Chemically Stable Neuronal Kv7 Channel Activator with Anticonvulsant Activity” (J Med Chem, 2022)
